Data on two molecules can be found in ChEMBL document CHEMBL4219071, “New histone demethylase LSD1 inhibitor selectively targets teratocarcinoma and embryonic carcinoma cells” (Bioorg Med Chem, 2018).

Calls of active or inactive are those of the source. The calls are words filed in the database; no cut-off is given here.

For series [1], the target named is Lysine-specific histone demethylase 1A (Homo sapiens) (UniProt O60341). As to the kind of experiment: Inhibition of LSD1 in human HCT116 cells assessed as increase in H3K4me2 levels at 20 uM after 16 hrs by Western blot analysis. It counts as cell-based. In a few lines:
(§1)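 Actively growing HCT116 or PA-1 cells were treated with CBB3001 or DMSO vehicle for 16 hours. Total histones were extracted, and mono-, di- and trimethylated H3K4 and total histone H3 were probed by Western blot with specific antibodies and quantified. Treatments were run in technical triplicate.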
Background: Immunoblotting shows a protein as a band on a membrane.

Series [2] concerns PA-1. The experiment in a line: Effect on H3K4me3 levels in human PA1 cells at 20 uM after 16 hrs by Western blot analysis. Format: functional, cell-based. In short, it runs like this: (§2)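 HCT116 or PA-1 cells exposed 16 h to a range of concentrations. Total histones extracted. Mono-, di- and trimethylated H3K4 and total histone H3 detected by Western blot with specific antibodies and quantified.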

Series [3] relates to PA-1. The experiment in a line: Cytotoxicity against human PA1 cells assessed as cell growth inhibition at 5 to 20 uM after 12 to 16 hrs by microscopic analysis. It counts as functional, cell-based. In short, it runs like this:
(§3)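 Actively growing HCT116 or PA-1 cells (30–50% confluent), DMSO vehicle control, exposed 16 h over a range of concentrations. Cells imaged by microscope (10×10 lens). Triplicate dishes trypsinized, diluted, spotted blind on a hemacytometer, four corners counted for mean cells per dish. Treated vs control compared by two-tailed t-test. Three independent experiments.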

In series [4] the target is Lysine-specific histone demethylase 1A (Homo sapiens) (UniProt O60341). The experiment in a line: Inhibition of LSD1 in human PA1 cells assessed as increase in H3K4me1 levels at 20 uM after 16 hrs by Western blot analysis. Format: cell-based. In a few lines: as §1
Series [5] has the same target. As to the kind of experiment: Inhibition of LSD1 in human PA1 cells assessed as downregulation of OCT4 protein at 10 to 40 uM after 16 hrs by Western blot analysis.
In the next series the test system is NIH3T3. The experiment in a line: Growth inhibition of mouse NIH/3T3 cells at 20 to 40 uM after 30 hrs by microscopic analysis. Format: cell-based. The conditions noted are these: nih3t3, 30 h. In short, it runs like this: (§4)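 F9 or NIH3T3 cells in active growth, exposed 30 h to a range of concentrations with DMSO controls, then imaged by microscope. Triplicate dishes trypsinized and counted blind on a hemacytometer (four corners, mean cells per dish). Control vs treated compared by two-tailed equal-variance t-test.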

The target of series [6] is Lysine-specific histone demethylase 1A (Homo sapiens) (UniProt O60341). As to the kind of experiment: Inhibition of LSD1 in human PA1 cells assessed as downregulation of OCT4 protein expression at 20 uM after 16 hrs by Western blot analysis. Format: cell-based. In a few lines: (§5)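 PA-1 cells in log-phase growth were exposed to CBB3001 for 16 hours and lysed directly in buffer containing 0.5% SDS. Equalized lysates were Western blotted for SOX2, OCT4, LSD1, H3K4me1/2/3 and histone H3 using specific antibodies, with band quantification.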

Series [7] concerns HCT-116. The experiment in a line: Cytotoxicity against human HCT116 cells assessed as cell growth inhibition at >40 uM after 16 hrs by microscopic analysis. It counts as functional, cell-based. In short, it runs like this:
as §3

For series [8], the target named is Lysine-specific histone demethylase 1A (Homo sapiens) (UniProt O60341). As to the kind of experiment: Inhibition of LSD1 in human PA1 cells assessed as downregulation of SOX2 protein expression at 20 to 40 uM after 16 hrs by Western blot analysis. Format: cell-based. In a few lines: as §5
For series [9] the target is unchanged. As to the kind of experiment: Inhibition of LSD1 in human PA1 cells assessed as downregulation of SOX2 protein at 10 to 40 uM after 16 hrs by Western blot analysis.
Series [10] has the same target. As to the kind of experiment: Inhibition of LSD1 in human PA1 cells assessed as increase in H3K4me2 levels at 20 uM after 16 hrs by Western blot analysis. It counts as cell-based. In short, it runs like this:
as §1

Series [11] relates to PA-1. The experiment in a line: Reversible growth inhibitory activity of human PA1 cells at 20 to 40 uM preincubated for 24 hrs followed by 24 hrs recovery by microscopic analysis. It counts as functional, cell-based. In short, it runs like this: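 PA-1 cells in active growth, exposed 24 h to a range of concentrations. Compound removed, cells washed extensively and regrown 24 h in fresh medium without compound. Cells imaged, then triplicate dishes trypsinized and counted blind on a hemacytometer (four corners). Three independent experiments.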

The target of series [12] is Lysine-specific histone demethylase 1A (Mus musculus) (UniProt Q6ZQ88). The experiment in a line: Inhibition of LSD1 in mouse F9 cells assessed as downregulation of OCT4 protein at 20 to 40 uM by Western blot analysis. It counts as cell-based. In short, it runs like this:
(§6)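 F9 cells exposed 30 h to a range of concentrations, then lysed directly in 0.5% SDS lysis buffer with protein loads equalized. SOX2 and OCT4 detected by Western blot, actin as loading control, bands quantified.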

For series [13] the target is unchanged. As to the kind of experiment: Inhibition of LSD1 in mouse F9 cells assessed as downregulation of SOX2 protein at 20 to 40 uM by Western blot analysis. Format: cell-based. In a few lines: as §6
Series [14] relates to F9. The experiment in a line: Growth inhibition of mouse F9 cells at 20 to 40 uM after 30 hrs by microscopic analysis. It counts as functional, cell-based. In short, it runs like this:
as §4

Series [15] relates to HCT-116. As to the kind of experiment: Effect on H3K4me3 levels in human HCT116 cells at 20 uM after 16 hrs by Western blot analysis. Format: functional, cell-based. In a few lines:
as §2

The target of series [16] is Lysine-specific histone demethylase 1A (Homo sapiens) (UniProt O60341). As to the kind of experiment: Inhibition of LSD1 in human HCT116 cells assessed as increase in H3K4me1 levels at 20 uM after 16 hrs by Western blot analysis. Format: cell-based. In a few lines:
as §1

In series [17] the test system is PA-1. The experiment in a line: Cytotoxicity against human PA1 cells at 2 uM after 16 to 30 hrs hrs by microscopic analysis. It counts as functional, cell-based. In a few lines:
(§7)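 Actively growing (30–50% confluent) cells were given a single 2 μM dose, with DMSO as the vehicle control, for 16 h. They were imaged by microscopy with a 10×10 lens. Triplicate dishes (technical repeats) were trypsinised, diluted and blindly counted on a hemacytometer, averaging the four corner squares to give cells per dish. Treated and control means were compared by two-tailed t-test.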

Series [18] relates to HCT-116. The experiment in a line: Cytotoxicity against human HCT116 cells at 2 uM after 16 to 30 hrs hrs by microscopic analysis. Format: functional, cell-based. In a few lines:
as §7

For series [19], the system named is F9. As to the kind of experiment: Cytotoxicity against mouse F9 cells at 2 uM after 16 to 30 hrs hrs by microscopic analysis. It counts as functional, cell-based. In a few lines:
as §7

For `CC(C)(C)OC(=O)N[C@@H]1C[C@H]1c1ccc(OC(=O)OC(C)(C)C)cc1`, the inhibition result in series [1], in [4], in series [5], in series [6], in [8] and in series [9] was “Active” in each case. For the same molecule, the inhibition result in [10], in series [12], in [13] and in series [16] was “Active” throughout. Further, the result in the series on PA-1 [2] and with HCT-116 [15] was inactive. Also, the “growth inhibition (GI)” value in the series on PA-1 [3] and in the series with F9 [14] was “Active” each time. Besides, the “growth inhibition (GI)” value in the series with NIH3T3 is listed as “Non-Toxic”. The “growth inhibition (GI)” value in the series on HCT-116 [7] and in the series on PA-1 [11] was “inactive” throughout.

Take `N[C@H]1CC[C@H](N[C@@H]2C[C@H]2c2ccccc2)CC1`: the result in the series with PA-1 [17], in the series with HCT-116 [18] and with F9 [19] was Active.
